Consider 24 compounds from ChEMBL document CHEMBL3877273, “Synthesis and evaluation of N-substituted 2-amino-4,5-diarylpyrimidines as selective adenosine A1 receptor antagonists” (Eur J Med Chem, 2017).

Assay [1] deals with T1, Adenosine receptor A1 (Homo sapiens, UniProt P30542).
T1 sequence (P30542 whole entry): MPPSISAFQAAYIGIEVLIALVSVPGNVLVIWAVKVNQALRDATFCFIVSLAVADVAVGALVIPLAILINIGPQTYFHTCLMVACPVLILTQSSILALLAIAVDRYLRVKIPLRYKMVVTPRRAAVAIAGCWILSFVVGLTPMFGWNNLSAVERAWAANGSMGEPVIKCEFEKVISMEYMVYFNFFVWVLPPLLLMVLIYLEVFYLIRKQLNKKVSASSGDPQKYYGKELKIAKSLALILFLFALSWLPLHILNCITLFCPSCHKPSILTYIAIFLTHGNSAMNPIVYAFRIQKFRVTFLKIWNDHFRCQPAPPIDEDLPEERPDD
Nature of the assay: Displacement of [3H]DPCPX from recombinant human adenosine A1 receptor expressed in CHO cell membranes after 1 hr by beta scintillation counting method. Background: Displacement assays read how much labelled ligand stays bound in the presence of the test substance.

The target of assay [2] is T2, Adenosine receptor A2a (Homo sapiens, UniProt P29274). Nature of the assay: Displacement of [3H]ZM241385 from recombinant human adenosine A2A receptor expressed in HEK293 cell membranes at 1 uM after 2 hrs by beta scintillation counting method relative to control. In outline:
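Single-concentration screen on membranes from HEK293 cells stably expressing human A2A receptor. Test ligand at 1 µM, measured against specific [3H]ZM241385 binding and given as % displacement. Two independent experiments (n = 2), each value reported.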

Assay [3] deals with T2, Adenosine receptor A2a. The assay is described as follows: Displacement of [3H]ZM241385 from recombinant human adenosine A2A receptor expressed in HEK293 cell membranes after 2 hrs by beta scintillation counting method. An outline of the steps:
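Membranes from HEK293 cells stably expressing human A2A receptor were used in radioligand competition with [3H]ZM241385. Ki was reported as mean ± SEM, n = 3.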

Assay [4] concerns the target T1, Adenosine receptor A1. The assay is described as follows: Inverse agonist activity at recombinant human adenosine A1 receptor expressed in CHO cell membranes assessed as […] of [35S]GTPgammaS binding preincubated for 30 mins followed by [35S]GTPgammaS addition measured after 90 mins by beta scintillation counting method. It counts as functional. A general note: GTPγS resists hydrolysis and so accumulates on activated G proteins.

Assay [5] concerns the target T3, Adenosine receptor A2b (Homo sapiens) (UniProt P29275).
T3 sequence (whole entry): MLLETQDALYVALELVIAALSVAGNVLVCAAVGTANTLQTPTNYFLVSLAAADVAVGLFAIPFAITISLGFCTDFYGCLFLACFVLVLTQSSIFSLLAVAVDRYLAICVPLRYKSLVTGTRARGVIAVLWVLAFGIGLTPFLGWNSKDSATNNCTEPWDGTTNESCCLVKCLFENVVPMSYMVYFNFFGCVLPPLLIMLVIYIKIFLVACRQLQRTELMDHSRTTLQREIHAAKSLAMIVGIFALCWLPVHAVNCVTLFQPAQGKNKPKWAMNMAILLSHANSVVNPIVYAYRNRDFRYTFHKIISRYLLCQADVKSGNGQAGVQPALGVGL
The assay is described as follows: Displacement of [3H]PSB603 from recombinant human adenosine A2B receptor expressed in CHO cell membranes at 1 uM after 1 hr by beta scintillation counting method relative to control.

The target in assay [6] is T4, Adenosine receptor A3 (Homo sapiens) (UniProt P0DMS8).
T4 sequence (whole entry): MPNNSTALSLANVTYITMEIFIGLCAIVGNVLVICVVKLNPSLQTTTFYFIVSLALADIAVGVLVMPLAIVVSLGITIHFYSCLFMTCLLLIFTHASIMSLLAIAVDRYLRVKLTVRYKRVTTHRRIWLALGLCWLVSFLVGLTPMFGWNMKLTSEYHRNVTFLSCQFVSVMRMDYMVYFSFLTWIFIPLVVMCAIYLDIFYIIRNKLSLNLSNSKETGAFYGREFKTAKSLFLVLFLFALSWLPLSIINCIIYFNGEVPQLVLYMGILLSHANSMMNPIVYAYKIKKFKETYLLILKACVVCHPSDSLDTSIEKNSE
The assay is described as follows: Displacement of [3H]PSB11 from recombinant human adenosine A3 receptor expressed in CHO cell membranes at 1 uM after 1 hr by […] method relative to control.

The target of the next assay is T5, Adenosine receptor A2b (Homo sapiens, UniProt P29275).
T5 sequence (P29275 whole entry): T3 sequence (whole entry)
Nature of the assay: Displacement of [3H]PSB603 from recombinant human adenosine A2B receptor expressed in CHO cell membranes after 1 hr by beta scintillation counting method.

T2 sequence (P29274 whole entry): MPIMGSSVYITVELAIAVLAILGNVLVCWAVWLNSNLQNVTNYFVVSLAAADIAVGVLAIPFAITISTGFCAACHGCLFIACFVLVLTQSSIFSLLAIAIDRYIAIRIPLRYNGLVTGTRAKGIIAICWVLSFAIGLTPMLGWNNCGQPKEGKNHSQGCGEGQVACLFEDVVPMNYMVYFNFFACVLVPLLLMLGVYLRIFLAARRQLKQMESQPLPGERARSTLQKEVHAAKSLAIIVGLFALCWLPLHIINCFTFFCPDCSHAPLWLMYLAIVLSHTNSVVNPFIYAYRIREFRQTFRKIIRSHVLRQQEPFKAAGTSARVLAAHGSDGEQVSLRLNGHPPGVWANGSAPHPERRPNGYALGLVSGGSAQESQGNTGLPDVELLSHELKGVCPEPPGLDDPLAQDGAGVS

The Ki is the dissociation constant of the complex between target and ligand, obtained from inhibition or displacement. As usually defined, the inhibition is the percentage by which the read-out fell short of the control. In the case of `OCCCCNc1ncc(-c2cccc(Cl)c2)c(-c2ccccc2)n1`, the Ki at Adenosine receptor A1 [1] came to 130 nM. The inhibition at Adenosine receptor A2a [2] is 13%.

With `OCCNc1ncc(-c2cccc(Cl)c2)c(-c2ccccc2)n1`, on Adenosine receptor A1 [1], the inhibitory constant (Ki) was 180 nM.

`Nc1ncc(-c2ccc3ccccc3c2)c(-c2ccccc2)n1`: the values for the inhibition constant Ki on Adenosine receptor A2a [3] and at Adenosine receptor A1 [1] were 129 nM and 18 nM, respectively. Turning to `CCCC(=O)Nc1ncc(-c2cccc(Cl)c2)c(-c2ccccc2)n1`, the inhibition constant Ki on Adenosine receptor A1 [1] stood at 106 nM. With `COc1cccc(-c2cnc(N)nc2-c2ccccc2)c1`, the inhibition constant (Ki) on Adenosine receptor A2a [3] was 154 nM; at Adenosine receptor A1 [1] it was 54 nM. Regarding `Nc1ncc(-c2cccc(O)c2)c(-c2ccccc2)n1`, the Ki on Adenosine receptor A1 [1] was determined as 144 nM. For `Nc1ncc(-c2cccc(Cl)c2)c(-c2ccccc2)n1`, the inhibition constant Ki on Adenosine receptor A2a [3] was found to be 120 nM; on Adenosine receptor A1 [1] it was 55 nM. Turning to `Nc1ncc(-c2ccc(O)c(O)c2)c(-c2ccccc2)n1`, the Ki on Adenosine receptor A2a [3] was 4.7 nM; on Adenosine receptor A1 [1] it was 12 nM. The like results for `Nc1ncc(-c2ccnc(C3CC3)c2)c(-c2ccccc2)n1` were, in that order, 36 nM and 1.76 nM. For `OCCCNc1ncc(-c2cccc(Cl)c2)c(-c2ccccc2)n1`, the Ki on Adenosine receptor A1 [1] turned out to be 59 nM. Besides, the inhibition on Adenosine receptor A2a [2] is 9.5%. The like results for `Nc1ncc(-c2ccc(Cl)c(Cl)c2)c(-c2ccccc2)n1` were, in that order, 38 nM and 41%.

As for `O[C@H]1CC[C@H](Nc2ncc(-c3ccnc(C4CC4)c3)c(-c3ccccc3)n2)CC1`, the Ki came out at 65 nM on Adenosine receptor A2a [3] and 1.06 nM at Adenosine receptor A1 [1].

By EC50 is commonly meant the midpoint of the concentration-response curve. For `O[C@H]1CC[C@H](Nc2ncc(-c3cccc(Cl)c3)c(-c3ccccc3)n2)CC1`, the EC50 on Adenosine receptor A1 [4] was found to be 278 nM. The inhibition in assay [5] worked out at 27%; in assay [6] it was 3%; at Adenosine receptor A2a [2] it was 1.4%. Also, on Adenosine receptor A1 [1], the inhibition constant Ki was 30 nM. With `Cc1cccc(-c2cnc(N)nc2-c2ccccc2)c1`, the Ki on Adenosine receptor A1 [1] was 205 nM. As to `Nc1ncc(-c2ccc(O)c(Cl)c2)c(-c2ccccc2)n1`, the inhibition constant (Ki) stood at 1.3 nM at Adenosine receptor A2a [3] and 0.46 nM at Adenosine receptor A1 [1]. Take `Nc1ncc(-c2ccc(O)cc2)c(-c2ccccc2)n1`: the Ki at Adenosine receptor A2a [3] was 1.3 nM; at Adenosine receptor A1 [1], 1.4 nM.

As to `COc1ccc(-c2cnc(N)nc2-c2ccccc2)cc1OC`, the inhibitory constant (Ki) at Adenosine receptor A1 [1] was determined as 104 nM.

Consider `Nc1ncc(-c2ccc(F)cc2)c(-c2ccccc2)n1`, for which the Ki on Adenosine receptor A1 [1] was 160 nM. Regarding `Nc1ncc(-c2ccncc2)c(-c2ccccc2)n1`, the values for the inhibition constant (Ki) at Adenosine receptor A2a [3] and on Adenosine receptor A1 [1] were 108 nM and 17 nM, respectively. Take `Oc1ccc(-c2cnc(N[C@H]3CC[C@H](O)CC3)nc2-c2ccccc2)cc1Cl`: the Ki at Adenosine receptor A2a [3] came out at 7.2 nM. Take `Clc1cccc(-c2cnc(NC3CCCC3)nc2-c2ccccc2)c1`: the Ki on Adenosine receptor A1 [1] was 94 nM. For the same compound, the inhibition on Adenosine receptor A2a [2] was 23%. For `Nc1ncc(-c2cccc(C(F)(F)F)c2)c(-c2ccccc2)n1`, the figures for the Ki at Adenosine receptor A2a [3] and on Adenosine receptor A1 [1] were 98 nM and 14 nM, respectively. As a reminder, the IC50 is the concentration needed to halve the response being measured. With `O[C@H]1CC[C@H](Nc2ncc(-c3ccc4ccccc4c3)c(-c3ccccc3)n2)CC1`, the EC50 at Adenosine receptor A1 [4] worked out at 166 nM. Further, the inhibition in assay [5] was determined as 48%; in assay [6], 9%. On Adenosine receptor A2b, the 50% inhibitory concentration (IC50) is 1000 nM. Take `COc1ccc(-c2cnc(N)nc2-c2ccccc2)cc1Cl`: the figures for the inhibition constant (Ki) on Adenosine receptor A2a [3] and on Adenosine receptor A1 [1] were 251 nM and 30 to 95 nM, respectively.
